{"source": "paper PMC9236207", "about": "(ACS Pharmacology & Translational Science, 2022)", "key": {"[1]": {"target": "T1, ACE2 (Homo sapiens, UniProt Q9BYF1)", "T1 sequence (Q9BYF1 18-740)": "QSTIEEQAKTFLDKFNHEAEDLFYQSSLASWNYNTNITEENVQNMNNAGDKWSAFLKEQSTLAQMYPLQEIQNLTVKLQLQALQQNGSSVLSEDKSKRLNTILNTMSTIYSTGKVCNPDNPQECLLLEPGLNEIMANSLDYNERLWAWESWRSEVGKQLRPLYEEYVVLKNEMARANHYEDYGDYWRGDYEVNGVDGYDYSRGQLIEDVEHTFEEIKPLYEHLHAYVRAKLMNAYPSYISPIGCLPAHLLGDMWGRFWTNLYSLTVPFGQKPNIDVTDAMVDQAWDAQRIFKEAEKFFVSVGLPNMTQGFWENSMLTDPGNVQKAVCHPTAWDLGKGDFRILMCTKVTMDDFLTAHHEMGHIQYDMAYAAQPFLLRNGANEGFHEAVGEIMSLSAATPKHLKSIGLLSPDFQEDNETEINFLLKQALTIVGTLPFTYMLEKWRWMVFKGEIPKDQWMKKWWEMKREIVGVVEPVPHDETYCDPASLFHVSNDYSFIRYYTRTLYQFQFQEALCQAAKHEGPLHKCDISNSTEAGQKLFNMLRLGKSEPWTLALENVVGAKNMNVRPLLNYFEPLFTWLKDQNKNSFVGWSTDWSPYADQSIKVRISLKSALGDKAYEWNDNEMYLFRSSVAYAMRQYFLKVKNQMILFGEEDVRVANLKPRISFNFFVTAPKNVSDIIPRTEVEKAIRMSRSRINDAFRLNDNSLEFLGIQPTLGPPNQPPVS", "assay": "ACE2 binding by microscale thermophoresis", "how_it_was_run": "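Seven-point twofold compound dilution series. MST at 45% excitation and medium MST power. Kd (± standard error) fitted from the change in normalized fluorescence. A poly-His peptide counterscreen was run under identical conditions.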"}, "[2]": {"target": "T1, ACE2", "assay": "ACE2 enzymatic assay", "type": "biochemical", "how_it_was_run": "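Fluorometric assay with His-tagged ACE2 extracellular domain at 0.2 nM final in PBS pH 7.4, 0.01% Tween-20, preincubated with compound for 15 min at RT. Then MCA-Ala-Pro-Lys(Dnp)-OH substrate was added (60 μM stock). Fluorescence read at 340/440 nm at 0 and 15 min, RT.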"}}, "data": [{"compound": "CC(C)C[C@H](N[C@@H](Cc1cncn1Cc1cc(Cl)cc(Cl)c1)C(=O)O)C(=O)O", "note": "[MLN-4760]", "values": [{"measurement": "Kd", "setting": "[1]", "value": 702, "unit": "nM"}, {"measurement": "IC50", "setting": "[2]", "value": 1.5, "unit": "nM"}]}]}
